Data taken from ChEMBL document CHEMBL3102735, “Enhancing the pharmacodynamic profile of a class of selective COX-2 inhibiting nitric oxide donors” (Bioorg Med Chem, 2014).
Calls of active or inactive are those of the source. The calls are words filed in the database; no cut-off is given here.

Key:
[1] = molecular target: T1, Prostaglandin G/H synthase 2 (Mus musculus) (UniProt Q05769); assay: Inhibition of LPS-induced COX-2 in mouse J774 cells using arachidonic acid as substrate assessed as inhibition of prostaglandin E2 production at 10 uM preincubated for 15 mins followed by substrate addition measured after 30 mins by RIA; assay type: cell-based
T1 sequence (whole entry): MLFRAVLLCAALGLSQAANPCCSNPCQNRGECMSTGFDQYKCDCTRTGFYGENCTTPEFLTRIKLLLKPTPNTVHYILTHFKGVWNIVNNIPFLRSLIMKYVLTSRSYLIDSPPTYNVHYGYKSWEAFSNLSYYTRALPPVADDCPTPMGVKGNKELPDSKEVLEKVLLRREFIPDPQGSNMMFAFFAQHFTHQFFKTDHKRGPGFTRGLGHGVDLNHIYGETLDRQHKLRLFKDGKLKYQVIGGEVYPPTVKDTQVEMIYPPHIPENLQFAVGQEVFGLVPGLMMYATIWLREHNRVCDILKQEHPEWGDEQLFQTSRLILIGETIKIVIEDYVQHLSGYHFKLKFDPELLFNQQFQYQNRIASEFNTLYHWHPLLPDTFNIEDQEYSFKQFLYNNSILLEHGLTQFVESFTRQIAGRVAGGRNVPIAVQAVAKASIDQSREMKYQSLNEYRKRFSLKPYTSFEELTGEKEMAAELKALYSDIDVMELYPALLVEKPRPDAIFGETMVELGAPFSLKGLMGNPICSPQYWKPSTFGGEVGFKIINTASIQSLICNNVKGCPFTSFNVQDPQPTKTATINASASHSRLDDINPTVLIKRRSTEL

[2] = test system: Liver; assay: Induction of nitric oxide production in Wistar rat liver homogenate assessed as NOx level at 1 mM; assay type: functional, tissue-based; settings: TDE = time-dependent effect
[3] = test system: Mus musculus; assay: Antihyperalgesic activity in Swiss albino mouse assessed as reduction in carrageenan-induced inflammation at 40 mg/kg, po after 120 mins relative to control; assay type: functional; set-up: scale not given: the % may be the effect or the level left
[4] = test system: Rattus norvegicus; assay: Drug metabolism in Wistar rat plasma assessed as 2-(1-(4-fluorophenyl)-2-methyl-5-(4-(methylsulfonyl)phenyl)-1H-pyrrol-3-yl)-N-(2-hydroxyethyl)acetamide metabolite at 10 mg/kg, po up to 6 hrs by LC-MS/MS analysis; assay type: ADME, organism-based; set-up: dose 10 mg/kg, route oral; settings: in vivo
Outline: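 Male Han Wistar rats, three per route, single 10 mg/kg/5 mL dose iv or po in 5% DMSO, 5% Cremophor EL, 0.1% Tween 80 in 150 mM phosphate buffer pH 7. Jugular-vein blood sampled, plasma methanol-precipitated, parent and hydroxy metabolite quantified by LC–MS/MS in positive ESI MRM mode (LLOQ 1–15 ng/mL).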

[5] = Solubility of the compound in phosphate buffer saline at pH 7.4 after 90 mins by HPLC analysis; assay type: physicochemical
Outline: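 DMSO stock (20 mM) diluted 2 µL into 198 µL PBS 0.01 M pH 7.4 or pepsin-free SGF 0.05 M pH 1.5, duplicate wells, shaken 90 min at 300 rpm. Filtrates analysed by HPLC with photodiode-array detection against seven-point standards (1–200 µM).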

[6] = test system: Thoracic aorta; assay: Ex vivo vasorelaxant activity in Wistar rat endothelium thoracic aortic ring assessed as reduction of KCl-induced contraction in presence of guanylate cyclase inhibitor ODQ; assay type: functional
Outline: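 Endothelium-denuded thoracic aortic rings from male Wistar rats (250–350 g) in oxygenated Tyrode-type buffer at 37 °C, isometric tension recording. Rings precontracted with 30 mM KCl, then 3-fold increasing compound concentrations (1 nM–10 µM) added, also with 1 µM ODQ preincubated. Emax as % of KCl tone; pIC50; mean ± SE of 6–10 experiments.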

Cc1c(CC(=O)NCCO[N+](=O)[O-])cc(-c2ccc(S(C)(=O)=O)cc2)n1-c1ccc(F)cc1
inhibition [1]: 100% | Activity [2]: tde | Activity [3]: 0% | Drug metabolism [4]: Active | solubility at 1.5 h [5]: > 200 µM | Activity [6]: inactive
